Shown are actives, neighbours in structure and some others; about 1.9% of the full set was active somewhere.
MBD2 DNA inh – blocks human MBD2 binding to methylated DNA. Q9UBB5. TR-FRET, MBD2 binding to methylated oligonucleotide. inhibition, % at 4.4 µM. 370,000 compounds, 0.31% hits. AID 686964; in the data active = inhibition above about 13%
UHRF1 MBD2 ctr – UHRF1 methyl-DNA binding inhibition. Q96T88. UHRF1 binding to methylated oligo, TR-FRET. inhibition, % at 4.4 µM. 370,000 compounds, 0.75% hits;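 note: UHRF1 SRA domain binding a hemimethylated CpG hairpin DNA probe; 0% = median of test compound wells and 100% = reference inhibitor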
TDP2 absorb – TDP2 (human) inhibition, absorbance primary screen | recombinant TDP2, T5PNP hydrolysis, p-nitrophenol absorbance 415 nm | inhibition, % at 12.8 µM | 370,000 compounds, 0.34% hits | AID 720702;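 active = inhibition above the mean of all tested compounds plus 3 SD, set per campaign, cut at about 25% in these data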;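 note: 0% = DMSO with enzyme and 100% = buffer with substrate but no TDP2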
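Evaluation: % inhibition relative to enzyme-containing and enzyme-free wells. Material: recombinant human TDP2. Benchmarks: enzyme-free and DMSO wells. Timing: enzyme reaction with compound for 2 h at 37 °C. Compound dosing: 12.8 µM only. Measured by: p-Nitrophenol epi absorbance. Reagent: T5PNP substrate at 5 mM, a TopII-DNA adduct mimic. Replication: single well per compound.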
Casp6 inh – blocks human caspase-6 cleavage activity; P55212; purified caspase-6, Z-VEID-R110 cleavage fluorescence; inhibition, % at 12.5 µM; 350,000 compounds, 0.53% hits;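 active = mean inhibition across replicates at least about 35%, with every replicate also reaching that limit, limit read from the data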;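 note: 0% = median of neutral control wells and 100% = no fluorescence left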
Target sequence (P55212 24-179 limits assumed): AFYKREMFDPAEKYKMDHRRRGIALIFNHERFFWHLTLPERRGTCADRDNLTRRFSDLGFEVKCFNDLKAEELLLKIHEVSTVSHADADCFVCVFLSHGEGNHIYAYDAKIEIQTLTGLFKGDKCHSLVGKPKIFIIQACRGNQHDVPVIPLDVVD
Target sequence (P55212 194-293 limits assumed): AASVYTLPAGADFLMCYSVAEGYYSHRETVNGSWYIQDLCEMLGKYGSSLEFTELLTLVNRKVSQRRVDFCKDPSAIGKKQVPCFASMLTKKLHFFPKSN
LEDGF integ inh – blocks HIV-1 LEDGF/p75-dependent DNA integration | TR-FRET IN-LEDGF/p75 DNA integration, Eu/Cy5 | inhibition, % at 3.7 µM | 370,000 compounds, 0.64% hits;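 active = inhibition above the screen-wide mean plus 3 SD, cut at about 13% in these data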;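 note: signal is the Cy5 over europium emission ratio at 671 and 618 nm; 0% = plate median of compound wells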
NSD2 HMT inh – inhibitors of human histone methyltransferase NSD2 | NSD2 peptide methylation, AlphaScreen, 120 min | O96028 | inhibition, % at 12.5 µM | 310,000 compounds, 0.54% hits; in the data active = inhibition above about 50%
UHRF1 ctr MBD2 – UHRF1 methyl-oligo binding inhibition as MBD2 counter-screen; shares compounds with MBD2 DNA inh; UHRF1 binding to methylated oligonucleotide, TR-FRET; inhibition, % at 4.4 µM; 1,000 compounds, 25% hits;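 note: UHRF1 SRA domain binding a labeled hemimethylated CpG hairpin DNA; 0% = vehicle only and 100% = reference inhibitor with vehicle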
MBD2 DBD conf – confirmation of human MBD2-DBD methylated oligonucleotide binding inhibitors; shares compounds with MBD2 DNA inh; TR-FRET MBD2-DBD binding to methylated oligonucleotide; inhibition, % at 4.4 µM; 1,000 compounds, 26% hits; AID 720531; in the data active = inhibition above about 14%
Active calls of the source: *; · = no result given. Cut-off read from the data, not from the text of the source, unless noted: active = inhibition above about 21%; inactive = the rest.

SMILES | MBD2 DNA inh | UHRF1 MBD2 ctr | TDP2 absorb | Casp6 inh | LEDGF integ inh | NSD2 HMT inh | others
CC(C)(C)OC(=O)N1CCC(c2cc(=O)n3[nH]cc(C(=O)Nc4ccc(F)c(Cl)c4)c3n2)CC1 | 2 | 6 | -17 | 10 | 9 | 0
COc1ccccc1OCC(O)CNCc1ccc2c(c1)OCO2 (stereo not drawn) | 18* | 0 | 1 | 0 | -1 | 8 | UHRF1 ctr MBD2=8;MBD2 DBD conf=5
C[C@@H]1CN([C@H](C)CO)C(=O)Cc2cc(NC(=O)Cc3cn(C)c4ccccc34)ccc2O[C@H]1CN(C)S(C)(=O)=O | · | · | · | -1 | · | ·
C#CCOCCOCCOCCNc1nc(N2CCN(C(=O)[C@H](CO)n3cc([C@@H](N)C(C)C)nn3)CC2)nc(N2CCN(C(=O)[C@H](CO)n3cc([C@@H](N)C(C)C)nn3)CC2)n1 | 15* | 22* | 15 | -43 | 5 | · | UHRF1 ctr MBD2=11;MBD2 DBD conf=6
Cc1nn(C)cc1NC(=O)C[C@@H]1CC[C@H]2[C@@H](COc3ccc(NC(=O)C4CCOCC4)cc3C(=O)N2C)O1 | · | · | · | -2 | · | ·
Cc1noc(C)c1NC(=O)N(C)C[C@H]1Oc2ccc(NC(=O)c3ccncc3)cc2C(=O)N([C@@H](C)CO)C[C@H]1C | · | · | · | 1 | · | ·
Cc1ccc(OCC(=O)Nc2cccc(S(=O)(=O)N3CCCCC3)c2)c([N+](=O)[O-])n1 | 0 | 0 | 0 | · | 5 | 1
C[C@H]1CN([C@@H](C)CO)C(=O)c2cc(NC(=O)Cc3cn(C)c4ccccc34)ccc2O[C@@H]1CN(C)S(=O)(=O)c1ccc(F)cc1 | · | · | · | 2 | · | ·
O=C(C(=O)N1CCC(CNS(=O)(=O)c2ccccc2OC(F)(F)F)CC1)c1cccs1 | 28* | 27* | 2 | 1 | 3 | · | UHRF1 ctr MBD2=8;MBD2 DBD conf=3
CCOc1cccc(CN2CCCC(CNC(=O)c3cccc(OC)c3OC)C2)c1 (stereo not drawn) | 16* | 5 | -11 | -2 | 2 | -2 | UHRF1 ctr MBD2=6;MBD2 DBD conf=1
COc1ccc(NC(=O)/C(C#N)=C\c2ccc(Br)o2)cc1 | 14* | 14 | 7 | 45* | 2 | -2 | UHRF1 ctr MBD2=20;MBD2 DBD conf=6
CCCNC(=O)N1C[C@@H]2[C@H](c3ccccc31)[C@@H](CO)N2C(=O)Nc1ccccc1 | · | · | · | -2 | · | ·
Cc1ccc(S(=O)(=O)N(C)C)cc1NC(=O)CCc1ccccc1 | 21* | 2 | 8 | 5 | -1 | -2 | UHRF1 ctr MBD2=8;MBD2 DBD conf=3
C[C@H]1CN([C@@H](C)CO)S(=O)(=O)c2ccc(-c3cccnc3)cc2O[C@@H]1CN(C)C | · | · | · | -1 | · | ·
Cc1cc(C(=O)COC(=O)c2cc(Cl)c(O)c(Cl)c2)c(C)n1C | 17* | 33* | 14 | 58* | 43* | 9 | UHRF1 ctr MBD2=4;MBD2 DBD conf=6
COc1ccc2cc3cc(C(=O)Nc4ccc(F)cc4)sc3nc2c1 | 29* | 8 | 0 | · | -3 | · | UHRF1 ctr MBD2=29*;MBD2 DBD conf=28*
O=C(c1ccc(N2CCOCC2)cc1[N+](=O)[O-])N1CCOCC1 | 14* | 4 | -6 | 2 | -6 | · | UHRF1 ctr MBD2=3;MBD2 DBD conf=-2
Cc1ccccc1NC(=O)c1ccc2nccnc2c1 | 16* | 1 | 4 | 2 | 2 | -2 | UHRF1 ctr MBD2=6;MBD2 DBD conf=-1
CCOP(=O)(OCC)C(NC(=O)Nc1ccccc1)C(N)=O (stereo not drawn) | -6 | 2 | -15 | · | 2 | -2
O=C([C@H]1[C@H](CO)[C@H]2Cn3c(ccc(C4=CCCCC4)c3=O)[C@@H]1N2Cc1nccs1)N1CCOCC1 | · | · | · | 2 | · | ·
COc1ccc2c3c([nH]c2c1)[C@H](CO)N(C(=O)CN1CCOCC1)CC31CCN(Cc2ccccc2)CC1 | · | · | · | 0 | · | ·
O=C(C[C@H]1CC[C@H](NC(=O)NC2CCCCC2)[C@@H](CO)O1)NCc1ccccc1 | · | · | · | -1 | · | ·
Cc1ccc2c(nc3s/c(=C\c4ccc(-c5ccccc5C(=O)O)o4)c(=O)n32)c1C | 15* | 34* | 11 | 0 | 11 | 10 | UHRF1 ctr MBD2=15;MBD2 DBD conf=5
